Experimental data as given in ChEMBL document CHEMBL3045143, “Role of exogenously supplied ferulic and p-coumaric acids in mimicking the mode of action of acetolactate synthase inhibiting herbicides” (J Agric Food Chem, 2011).
Activity calls are given as the source filed them. The rule behind the calls is not given here.

Assays:
Root [1] = test: Induction of PAL activity in Pisum sativum (pea) roots at 69 uM added to nutrient medium measured 5 to 15 days post onset of compound treatment; assay type: functional; settings: Lathyrus oleraceus
Method in brief: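 Roots were taken from 12-day-old pea plants (cv. Snap Sugar Boys) treated via nutrient solution, renewed every 3 days at pH 6–7. For PAL activity, extracts were not filtered on Sephadex G-25. Reaction ran 1 h at 37 °C, then HCl was added and the mixture was centrifuged at 5000g for 5 min.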

Leaf [2] = test: Induction of sinapic acid accumulation in Pisum sativum (pea) leaves at 69 uM added to nutrient medium measured 5 to 15 days post onset of compound treatment by HPLC method; assay type: functional; settings: Lathyrus oleraceus
Method in brief: (§1)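 Compound was added to the nutrient solution of 12-day-old pea plants (cv. Snap Sugar Boys), renewed every 3 days at pH 6–7. Leaves or roots were sampled at 0, 1, 3, 7, 10 and 15 days. Values are mean ± standard error, n = 5 single plants. One-way ANOVA with Fisher test versus untreated controls on each day, p < 0.05.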

Root [3] = test: Induction of caffeic acid accumulation in Pisum sativum (pea) roots at 69 uM added to nutrient medium measured 5 to 15 days post onset of compound treatment by HPLC method; assay type: functional; settings: Lathyrus oleraceus; method in brief: as §1
Root [4] = test: Induction of ferulic acid accumulation in Pisum sativum (pea) roots at 69 uM added to nutrient medium measured 5 to 15 days post onset of compound treatment by HPLC method; assay type: functional; settings: Lathyrus oleraceus; method in brief: as §1
Root [5] = test: Reduction in sinapic acid accumulation in Pisum sativum (pea) roots at 69 uM added to nutrient medium measured 3 to 10 days post onset of compound treatment by HPLC method; assay type: functional; settings: Lathyrus oleraceus; method in brief: as §1
Leaf [6] = test: Induction of ferulic acid accumulation in Pisum sativum (pea) leaves at 69 uM added to nutrient medium measured 5 to 15 days post onset of compound treatment by HPLC method; assay type: functional; settings: Lathyrus oleraceus; method in brief: as §1
Root [7] = test: Increase in lignin content in Pisum sativum (pea) roots at 69 uM added to nutrient medium measured 10 days post onset of compound treatment; assay type: functional; settings: Lathyrus oleraceus
Method in brief: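 Compound was added to the nutrient solution of 12-day-old pea plants (cv. Snap Sugar Boys). Solution was renewed every 3 days at pH 6–7. Lignin was measured in roots from plants sampled on set days up to day 15.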

Pisum sativum [8] = test: Growth inhibition in Pisum sativum (pea) at 69 uM added to nutrient medium measured 22 to 23 days post onset of compound treatment; assay type: functional, organism-based; settings: Lathyrus oleraceus
Method in brief: (§2)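 Pea (cv. Snap Sugar Boys) grown hydroponically. Compound added to the nutrient solution at 12 days old. Solution was renewed every 3 days, with pH held between 6 and 7. Plants were followed over the treatment period.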

Root [9] = test: Induction of p-coumaric acid accumulation in Pisum sativum (pea) roots at 69 uM added to nutrient medium measured 5 to 15 days post onset of compound treatment by HPLC method; assay type: functional; settings: Lathyrus oleraceus; method in brief: as §1
Leaf [10] = test: Induction of p-coumaric acid accumulation in Pisum sativum (pea) leaves at 69 uM added to nutrient medium measured 5 to 15 days post onset of compound treatment by HPLC method; assay type: functional; settings: Lathyrus oleraceus; method in brief: as §1
Root [11] = test: Induction of DAHPS enzyme expression in Pisum sativum (pea) roots at 69 uM added to nutrient medium measured 5 to 15 days post onset of compound treatment by immunoblot; assay type: functional; settings: Lathyrus oleraceus
Method in brief: (§3)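 Roots were taken from pea plants (cv. Snap Sugar Boys) treated via nutrient solution from 12 days old, with the solution renewed every 3 days. Samples were taken at days 3, 7, 10 and 15.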

Leaf [12] = test: Induction of caffeic acid accumulation in Pisum sativum (pea) leaves at 69 uM added to nutrient medium measured 5 to 15 days post onset of compound treatment by HPLC method; assay type: functional; settings: Lathyrus oleraceus; method in brief: as §1
Root [13] = test: Induction of ferulic acid accumulation in Pisum sativum (pea) roots at 28 nM added to nutrient medium measured 5 to 15 days post onset of compound treatment by HPLC method; assay type: functional; settings: Lathyrus oleraceus; method in brief: as §1
Pisum sativum [14] = test: Growth inhibition in Pisum sativum (pea) at 28 nM added to nutrient medium measured 22 to 23 days post onset of compound treatment; assay type: functional, organism-based; settings: Lathyrus oleraceus; method in brief: as §2
Root [15] = test: Induction of caffeic acid accumulation in Pisum sativum (pea) roots at 28 nM added to nutrient medium measured 5 to 15 days post onset of compound treatment by HPLC method; assay type: functional; settings: Lathyrus oleraceus; method in brief: as §1
Leaf [16] = test: Induction of ferulic acid accumulation in Pisum sativum (pea) leaves at 28 nM added to nutrient medium measured 5 to 15 days post onset of compound treatment by HPLC method; assay type: functional; settings: Lathyrus oleraceus; method in brief: as §1
Root [17] = test: Reduction in sinapic acid accumulation in Pisum sativum (pea) roots at 28 nM added to nutrient medium measured 3 to 10 days post onset of compound treatment by HPLC method; assay type: functional; settings: Lathyrus oleraceus; method in brief: as §1
Root [18] = test: Induction of DAHPS enzyme expression in Pisum sativum (pea) roots at 28 nM added to nutrient medium measured 5 to 15 days post onset of compound treatment by immunoblot; assay type: functional; settings: Lathyrus oleraceus; method in brief: as §3
Leaf [19] = test: Induction of p-coumaric acid accumulation in Pisum sativum (pea) leaves at 28 nM added to nutrient medium measured 5 to 15 days post onset of compound treatment by HPLC method; assay type: functional; settings: Lathyrus oleraceus; method in brief: as §1
Root [20] = test: Induction of p-coumaric acid accumulation in Pisum sativum (pea) roots at 28 nM added to nutrient medium measured 5 to 15 days post onset of compound treatment by HPLC method; assay type: functional; settings: Lathyrus oleraceus; method in brief: as §1
Leaf [21] = test: Induction of caffeic acid accumulation in Pisum sativum (pea) leaves at 28 nM added to nutrient medium measured 5 to 15 days post onset of compound treatment by HPLC method; assay type: functional; settings: Lathyrus oleraceus; method in brief: as §1
Leaf [22] = test: Induction of sinapic acid accumulation in Pisum sativum (pea) leaves at 28 nM added to nutrient medium measured 5 to 15 days post onset of compound treatment by HPLC method; assay type: functional; settings: Lathyrus oleraceus; method in brief: as §1
Pisum sativum [23] = test: Growth inhibition in Pisum sativum (pea) assessed as root elongation arrest at 1 mM added to nutrient medium measured within 1 day post onset of compound treatment; assay type: functional, organism-based; settings: Lathyrus oleraceus
Method in brief: (§4)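 Pea (Pisum sativum cv. Snap Sugar Boys) plants were grown in nutrient solution. At 12 days old, 1 mM phenolic acid was added to the solution. The solution was replaced every 3 days and kept at pH 6–7. Samples were collected at 0, 1, 3, 7, 10 and 15 days. Untreated plants were controls. One-way ANOVA with Fisher test, p < 0.05.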

Leaf [24] = test: Drug level in Pisum sativum (pea) leaves at 1 mM added to nutrient medium measured 5 to 15 days post onset of compound treatment by HPLC method; assay type: ADME; settings: lathyrus oleraceus, 1000 µM; method in brief: as §4
Root [25] = test: Effect on sucrose content in Pisum sativum (pea) roots at 1 mM added to nutrient medium measured 5 to 15 days post onset of compound treatment by capillary electrophoresis method; assay type: functional; settings: Lathyrus oleraceus; method in brief: as §4
Root [26] = test: Effect on starch content in Pisum sativum (pea) roots at 1 mM added to nutrient medium measured 5 to 15 days post onset of compound treatment by capillary electrophoresis method; assay type: functional; settings: Lathyrus oleraceus; method in brief: as §4
Leaf [27] = test: Increase in starch content in Pisum sativum (pea) leaves at 1 mM added to nutrient medium measured 5 to 15 days post onset of compound treatment by capillary electrophoresis method; assay type: functional; settings: Lathyrus oleraceus; method in brief: as §4
Root [28] = test: Induction of PDC protein expression in Pisum sativum (pea) roots at 1 mM added to nutrient medium measured 5 to 15 days post onset of compound treatment by immunoblot; assay type: functional; settings: Lathyrus oleraceus; method in brief: as §4
Pisum sativum [29] = test: Growth inhibition in Pisum sativum (pea) assessed as shoot growth arrest at 1 mM added to nutrient medium measured within 10 days post onset of compound treatment; assay type: functional, organism-based; settings: Lathyrus oleraceus; method in brief: as §4
Root [30] = test: Induction of ADH protein enzyme expression in Pisum sativum (pea) roots at 1 mM added to nutrient medium measured 5 to 15 days post onset of compound treatment by immunoblot; assay type: functional; settings: Lathyrus oleraceus; method in brief: as §4
Root [31] = test: Drug level in Pisum sativum (pea) roots at 1 mM added to nutrient medium measured 5 to 15 days post onset of compound treatment by HPLC method; assay type: ADME; settings: lathyrus oleraceus, 1000 µM; method in brief: as §4
Leaf [32] = test: Increase in quinate content in Pisum sativum (pea) leaves at 1 mM added to nutrient medium measured 5 to 15 days post onset of compound treatment by ion chromatography; assay type: functional; settings: Lathyrus oleraceus; method in brief: as §4
Root [33] = test: Reduction in PAL activity in Pisum sativum (pea) roots at 1 MM added to nutrient medium measured 7 days post onset of compound treatment; assay type: functional; parameters: dose or concentration left out as unconfirmed; settings: Lathyrus oleraceus; method in brief: as §4
Root [34] = test: Increase in lignin content in Pisum sativum (pea) roots at 1 mM added to nutrient medium measured 5 to 15 days post onset of compound treatment; assay type: functional; settings: Lathyrus oleraceus; method in brief: as §4

CCc1cnc(C2=NC(C)(C(C)C)C(=O)N2)c(C(=O)O)c1 (centres undefined)
Activity (Root [1]): inactive | Activity (Leaf [2]): Active | Activity (Root [3]): Active | Activity (Root [4]): Active | Activity (Root [5]): Active | Activity (Leaf [6]): Active | Activity (Root [7]): Active | growth inhibition (GI) (Pisum sativum [8]): Active | Activity (Root [9]): Active | Activity (Leaf [10]): Active | Activity (Root [11]): Active | Activity (Leaf [12]): Active

COc1nc(C)nc(NC(=O)NS(=O)(=O)c2ccccc2Cl)n1
Activity (Root [13]): Active | growth inhibition (GI) (Pisum sativum [14]): Active | Activity (Root [15]): Active | Activity (Leaf [16]): Active | Activity (Root [17]): Active | Activity (Root [18]): Active | Activity (Leaf [19]): Active | Activity (Root [20]): Active | Activity (Leaf [21]): Active | Activity (Leaf [22]): Active

O=C(O)/C=C/c1ccc(O)cc1 [COUMARIC ACID]
Activity (Pisum sativum [23]): Active | Drug uptake (Leaf [24]): Active | Activity (Root [25]): inactive | Activity (Root [26]): inactive | Activity (Leaf [27]): Active | Activity (Root [28]): Active | Activity (Pisum sativum [29]): Active | Activity (Root [30]): Active | Drug uptake (Root [31]): Active | Activity (Leaf [32]): Active

COc1cc(/C=C/C(=O)O)ccc1O [FERULATE]
Activity (Pisum sativum [23]): Active | Drug uptake (Leaf [24]): Active | Activity (Root [25]): inactive | Activity (Root [33]): Active | Activity (Root [34]): Active | Activity (Root [26]): inactive | Activity (Leaf [27]): Active | Activity (Root [28]): Active | Activity (Pisum sativum [29]): Active | Activity (Root [30]): Active | Drug uptake (Root [31]): Active | Activity (Leaf [32]): Active
